# Screens (PubChem)
# TRPC4 potent: positive allosteric modulators of TRPC4, primary screen, cell-based, mouse TRPC4beta, HEK293 mu-opioid, Fluo-4 calcium. Short transient receptor potential channel 4 (Mus musculus), Q9QUQ5. DAMGO EC20, Fluo-4 Ca2+ flux; hits give high values. B-score at 10 µM. 0.42% of 310,000 active. AID 2227, 2009;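 active = B-score of calcium response area above 5 SD of library B-scores, with initial fluorescence ratio within 5 SD of library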;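 also: B-score of integrated fluorescence ratio over time as area under calcium response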
# Target sequence (Q9QUQ5 whole entry, looked up): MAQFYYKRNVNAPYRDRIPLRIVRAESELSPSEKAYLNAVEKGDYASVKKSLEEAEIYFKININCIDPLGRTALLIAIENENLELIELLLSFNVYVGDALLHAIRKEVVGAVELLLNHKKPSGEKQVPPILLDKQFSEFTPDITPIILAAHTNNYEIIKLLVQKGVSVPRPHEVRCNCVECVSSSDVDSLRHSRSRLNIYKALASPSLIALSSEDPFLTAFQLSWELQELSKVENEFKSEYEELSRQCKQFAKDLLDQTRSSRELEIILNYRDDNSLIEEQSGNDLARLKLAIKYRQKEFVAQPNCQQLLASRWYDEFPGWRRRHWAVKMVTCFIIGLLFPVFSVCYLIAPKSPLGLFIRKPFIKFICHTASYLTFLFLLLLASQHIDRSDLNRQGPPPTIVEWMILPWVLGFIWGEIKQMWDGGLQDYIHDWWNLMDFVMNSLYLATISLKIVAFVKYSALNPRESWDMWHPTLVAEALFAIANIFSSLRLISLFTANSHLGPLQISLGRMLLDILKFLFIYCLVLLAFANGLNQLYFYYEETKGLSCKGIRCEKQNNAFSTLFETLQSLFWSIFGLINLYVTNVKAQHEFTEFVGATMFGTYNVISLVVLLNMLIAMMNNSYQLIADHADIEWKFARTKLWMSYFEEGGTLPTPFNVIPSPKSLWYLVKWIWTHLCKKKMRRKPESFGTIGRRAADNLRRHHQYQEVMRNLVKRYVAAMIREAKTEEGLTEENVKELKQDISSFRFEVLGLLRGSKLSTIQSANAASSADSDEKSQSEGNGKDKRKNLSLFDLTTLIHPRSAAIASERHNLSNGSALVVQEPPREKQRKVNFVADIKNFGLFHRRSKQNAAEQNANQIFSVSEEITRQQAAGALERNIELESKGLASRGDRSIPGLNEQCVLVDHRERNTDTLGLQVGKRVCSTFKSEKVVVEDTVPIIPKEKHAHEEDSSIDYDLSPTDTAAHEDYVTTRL
# TRPC6 activator: mouse TRPC6 channel activators, primary screen, cell-based, HEK293, membrane potential dye. B-score at 10 µM. 0.13% of 310,000 active. AID 2550, 2010. HEK293-TRPC6 membrane potential dye fluorescence; hits give high values. Short transient receptor potential channel 6 (Mus musculus), Q61143;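 active = B-score of the integrated fluorescence ratio above library mean plus 3 SD, and starting fluorescence ratio within library mean plus 5 SD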;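 also: higher score means more depolarization so channel activation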
# Pemphigus Ab inh: inhibitors of pemphigus antibody binding to DSG3, primary screen, biochemical, bead-based, flow cytometry, scFv-GFP | Desmoglein-3 (Homo sapiens), P32926 | DSG3-coupled beads, scFv-anti-DSG3-GFP binding; hits give low values | binding (percent of control), % at 10 µM | 0.48% of 310,000 active;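 active = binding more than 3 SD below its plate's average and above zero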;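 also: hits lower antibody fragment binding to DSG3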
# TRPC6 inh: mouse TRPC6 channel inhibitors, primary screen, cell-based, HEK293, membrane potential dye. ACh-evoked depolarization; hits give low values. B-score at 10 µM. 1.1% of 310,000 active. AID 2553, 2010;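 active = B-score under library mean minus 3 SD, initial fluorescence not abnormally high, positive integrated signal ratio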;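 also: B-score derived from integrated fluorescence ratio over the kinetic read; more negative B-score means stronger inhibition of depolarization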
# TRPC4 block: inhibitors of mouse TRPC4 channel, primary screen, Fluo4 calcium, HEK293 TRPC4beta/mu-opioid cells; Short transient receptor potential channel 4 (Mus musculus), Q9QUQ5; DAMGO-evoked Fluo4 calcium flux; hits give low values; B-score at 10 µM; 0.39% of 300,000 active; AID 2247, 2010;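 active = B-score over 3 SD under the library average, no early fluorescence shift, positive overall ratio signal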
#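 Test system – stable TRPC4beta/mu-opioid receptor HEK293 cells · Probe or stimulus – DAMGO, a submaximal dose followed by a maximal one · Dosing – one concentration per compound · Signal – Fluo4 calcium fluorescence by kinetic imaging, 5 s 1 Hz baseline · Evaluation – per-well B score of integrated baseline-normalized Fluo4 ratio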
# TRPC4 act: activators of mouse TRPC4 channel, primary screen, Fluo4 calcium, HEK293 TRPC4beta/mu-opioid cells; Short transient receptor potential channel 4 (Mus musculus), Q9QUQ5; Fluo4 calcium fluorescence; hits give high values; B-score at 10 µM; 0.49% of 310,000 active; AID 2237, 2010;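 active = B-score above 5 SD of library B-scores, and initial fluorescence ratio not above library mean plus 5 SD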;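 also: positive B-score marks a calcium rise read as TRPC4 activation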
#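 system = HEK293 cells stably co-expressing mouse TRPC4beta and mu-opioid receptor | schedule = Fluo4 dye loading 45 min at room temperature, 110 s recording | measure = B-scored integrated calcium fluorescence ratio | signal = Fluo4 calcium-sensitive dye fluorescence, kinetic, 1 Hz baseline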
# * marks the source's active call; other numbers are inactive results; i = inactive; nt = no result shown. Sampled rows, rich in hits. Any-hit rate of the full collection: about 2.5%.
SMILES,TRPC4 potent,TRPC6 activator,Pemphigus Ab inh,TRPC6 inh,TRPC4 block,TRPC4 act
CCOC(=O)C1(CC2CCCCO2)CCN(S(=O)(=O)c2ccccc2)CC1 (configuration not stated),i,i,103,i,i,i
O=[N+]([O-])c1ccccc1CN1CCN(Cc2c[nH]c3ccccc23)CC1,i,i,nt,i,-7*,i
CCn1c(C)nc2cc(C(=O)NNC(=O)CCC3CCCCC3)ccc21,i,i,63*,i,i,i
CC(/C=C/c1ccc2c(c1)OCO2)=N\NC(=O)c1cccc([N+](=O)[O-])c1,i,i,84*,i,i,i
O=C(Nc1cccc([N+](=O)[O-])c1)c1ccc(N2CCCC2=O)cc1,i,i,92,i,i,i
Cn1c(N)c(C(=O)COC(=O)COc2ccccc2C#N)c(=O)n(C)c1=O,i,i,106,i,i,i
Cn1c(C(=O)N2CCN(c3ccc([N+](=O)[O-])cc3)CC2)cc2c(=O)[nH]c3ccccc3c21,i,i,72*,i,i,i
Cc1ccc(Sc2c([N+](=O)[O-])ncn2C)cc1,i,i,94,i,i,i
Cc1cccc(C(=O)OCC(=O)NN2C(=O)NC3(CCC(C)CC3)C2=O)c1O (configuration not stated),i,i,98,i,i,i
Cc1cccc(NC(=O)CC2C(=O)NC3CCCCC3N2C(=O)c2ccccc2Cl)c1 (configuration not stated),i,i,89*,i,i,i
CN(CC(=O)Nc1ccc(S(N)(=O)=O)cc1)C1CCCCC1,i,i,110,i,i,i
C/C(=N/NC(=O)c1cc(-c2cccc([N+](=O)[O-])c2)n[nH]1)c1cccc(O)c1,i,i,75*,i,i,i
O=C(NC(C(=O)N/N=C/c1cccnc1)c1n[nH]c(=O)c2ccccc12)c1ccccc1 (configuration not stated),i,i,103,i,i,53*
CCOc1ccc(OCCNC(=O)C(NC(=O)c2c(F)cccc2F)C(C)C)cc1 (configuration not stated),nt,nt,100,nt,nt,nt
CCOC(=O)c1nc(C)nc(Sc2n[nH]c(-c3cc(C(F)(F)F)cc(C(F)(F)F)c3)n2)c1C,i,i,108,i,i,i
CN(C)C(CNC(=O)C1CC(=O)N(Cc2ccccc2)C1)c1ccccc1 (configuration not stated),i,i,105,i,i,72*
Nc1nc(Cl)cc(Oc2ccc([N+](=O)[O-])cc2)n1,i,i,55*,i,i,i
C/C(=N\NC(=O)Cc1c(Cl)cccc1Cl)c1cccnc1,i,i,nt,i,i,i
COc1ccc(-n2cc(CNCCCN3CCCC3=O)c(-c3ccccc3Cl)n2)cc1,i,i,111,i,i,i
Cc1ccc(N2C(=O)CC(Cc3ccc(Cl)cc3)C2=O)cc1 (configuration not stated),i,i,107,i,i,i
CC(C)(C)NS(=O)(=O)c1ccc(CCC(=O)Nc2ccc3c(c2)OCCO3)cc1,i,i,97,i,i,i
Cc1nc2nc(-c3ccco3)[nH]n2c(=O)c1C,i,i,65*,i,i,i
CCOC(=O)C1=C(C)N(c2ccccc2)C(=O)NC1c1cccc([N+](=O)[O-])c1 (configuration not stated),15*,i,120,i,i,i
Cc1cc(-c2ccc(C)c(S(=O)(=O)NCC3CCN(Cc4cccc(F)c4)CC3)c2)on1,i,i,nt,i,i,i
CCC(=O)N1CCN(c2ccccc2NC(=O)c2cccs2)CC1,i,i,104,i,i,i
SMILES,TRPC4 potent,TRPC6 activator,Pemphigus Ab inh,TRPC6 inh,TRPC4 block,TRPC4 act
CC(C)(C)CC(=O)Nc1nnc(C(F)(F)F)s1,i,i,77,i,i,i
Cc1cc(OC(C)C(=O)N2C[C@H]3C[C@@H](C2)c2cccc(=O)n2C3)c2c(C)c(C)c(=O)oc2c1 (some centres not stated),i,i,101,i,i,i
CC(=O)Nc1cccc(C(=O)Nc2cc(C(F)(F)F)ccc2-n2cncn2)c1,nt,nt,105,nt,nt,nt
Cc1cc(C)c(S(=O)(=O)N(C)CC(=O)NCCCn2ccnc2)c(C)c1,i,i,108,i,i,i
Cc1cccc(CN2CCCC(C(=O)Nc3ccccc3Oc3cccnc3)C2)c1 (configuration not stated),i,i,103,i,-6*,i
CCOC(=O)N1CCC(N2CCN(Cc3ccccc3)C(CCO)C2)CC1 (configuration not stated),i,i,106,i,i,i
Cc1cc(C)nc(NNS(=O)(=O)c2ccc(F)c(Cl)c2)n1,17*,i,112,i,i,i
O=C(c1sc2ccccc2c1Cl)N(Cc1ccco1)C1CCS(=O)(=O)C1 (configuration not stated),i,i,99,i,i,59*
CCOc1ccc(Nc2nc(N(C)c3ccccc3)nc(N)c2[N+](=O)[O-])cc1,i,i,88,i,i,i
Cc1cccc(C(=O)Nc2ccc(S(=O)(=O)Nc3nc(C)cc(C)n3)cc2)c1,i,i,14*,i,i,i
CC(=O)OCC1O[C@@H](O[C@@H]2C[C@H]3C(C)(C)[C@H](OC(C)=O)CC[C@]3(C)[C@H]3CC[C@]45C[C@]4(CC[C@H]5[C@@H](C)C[C@@H](O)[C@H](O)C(C)(C)O)[C@@]32C)[C@H](O)[C@@H](O)[C@@H]1O (some centres not stated),i,i,nt,i,i,110*
Cc1ccc2[nH]c(C(=O)NN=C3CCCCC3)c(-c3ccccc3)c2c1,10*,i,115,i,i,i
Fc1ccccc1COc1ccc(Br)cc1CNCC1CCCO1 (configuration not stated),i,i,98,i,-6*,i
CN(C)CCN(C(=O)c1cccc(Cl)c1)c1nc2c(Cl)cccc2s1,11*,i,115,i,i,i
NCCCCCCNS(=O)(=O)c1cccc2c(Cl)cccc12,i,i,106,i,i,95*
